Source: PubChem (The Scripps Research Institute Molecular Screening Center)
Sampled rows, rich in hits. Any-hit rate of the full collection: about 2.5%.
TDP2 absorb – blocks human TDP2 phosphodiesterase activity | O95551 | recombinant TDP2, T5PNP hydrolysis, p-nitrophenol absorbance 415 nm | inhibition, % at 12.8 µM | actives 0.34% (n = 370,000) | AID 720702;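 active = inhibition above the mean of all tested compounds plus 3 SD, set per campaign, cut at about 25% in these data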;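 also: 0% = DMSO with enzyme and 100% = buffer with substrate but no TDP2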
Target sequence (O95551 whole entry, looked up): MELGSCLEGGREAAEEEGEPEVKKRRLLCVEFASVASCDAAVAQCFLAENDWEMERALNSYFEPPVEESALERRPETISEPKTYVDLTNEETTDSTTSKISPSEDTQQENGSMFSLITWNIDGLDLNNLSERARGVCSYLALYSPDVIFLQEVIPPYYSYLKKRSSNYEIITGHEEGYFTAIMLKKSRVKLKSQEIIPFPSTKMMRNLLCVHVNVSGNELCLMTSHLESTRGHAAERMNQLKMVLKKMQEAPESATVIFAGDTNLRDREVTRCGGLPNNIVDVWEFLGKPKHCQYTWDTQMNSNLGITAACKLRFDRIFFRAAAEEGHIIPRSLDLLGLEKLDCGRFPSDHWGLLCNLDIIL
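Evaluation: % inhibition relative to enzyme-containing and enzyme-free wells. Material: recombinant human TDP2. Benchmarks: enzyme-free and DMSO wells. Timing: enzyme reaction with compound for 2 h at 37 °C. Compound dosing: 12.8 µM only. Measured by: p-Nitrophenol epi absorbance. Reagent: T5PNP substrate at 5 mM, a TopII-DNA adduct mimic. Replication: single well per compound.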
PAD4 FP inh – blocks human protein arginine deiminase 4. actives 0.41% (n = 330,000). Q9UM07. AID 485272. recombinant PAD4, RCA probe fluorescence polarization. inhibition, % at 6.36 µM;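 active = percent inhibition above a cutoff equal to the mean of all tested compounds plus 3 SD, cut at about 15% in these data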;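 also: 0% = PAD4 with RCA probe and DMSO and 100% = probe without PAD4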
CTSL1 counter – blocks F. hepatica cathepsin L1 in PFM18AAP counter-screen | actives 0.49% (n = 300,000) | recombinant F. hepatica cathepsin L1, Z-Leu-Arg-MCA fluorescence | inhibition, % at 5.96 µM;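 active = inhibition above the mean of all tested compounds plus 3 SD, set per screening campaign, cut at about 17% in these data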;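 also: 0% = plate median of test compound wells and 100% = 1 µM Z-Phe-Ala-diazomethylketone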
PRMT1 inh – inhibitors of human PRMT1 | Q99873 | recombinant PRMT1, activity-based probe fluorescence polarization | inhibition, % at 2.79 µM | actives 1.3% (n = 370,000);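 active = inhibition above about 21% made by adding two undisclosed values, limit read from the data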
Target sequence (Q99873 whole entry, looked up): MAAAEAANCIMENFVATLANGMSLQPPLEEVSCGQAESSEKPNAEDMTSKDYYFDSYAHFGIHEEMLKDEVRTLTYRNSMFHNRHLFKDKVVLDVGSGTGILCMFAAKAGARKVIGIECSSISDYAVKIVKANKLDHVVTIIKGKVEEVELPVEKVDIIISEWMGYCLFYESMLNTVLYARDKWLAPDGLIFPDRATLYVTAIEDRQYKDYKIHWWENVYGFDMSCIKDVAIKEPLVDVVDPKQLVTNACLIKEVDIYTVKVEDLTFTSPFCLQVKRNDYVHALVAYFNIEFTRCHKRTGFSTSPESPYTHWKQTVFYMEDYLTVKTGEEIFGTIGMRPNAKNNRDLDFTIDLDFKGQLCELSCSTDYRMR
GSTO1 counter – GSTO1 inhibition, counter-screen for RBBP9 inhibitors | P78417 | recombinant GSTO1, activity-based probe fluorescence polarization | inhibition, % at 5.96 µM | actives 1.1% (n = 300,000) | AID 1974;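 active = inhibition above the campaign mean inhibition plus 3 SD, cut at about 35% in these data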;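 also: 0% = GSTO1-1 with DMSO and 100% = wells lacking GSTO1-1 enzyme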
GSTO1 inh conf – GSTO1 (human) inhibition, confirmation. shares compounds with GSTO1 counter. recombinant GSTO1, probe fluorescence polarization. inhibition, % at 5.96 µM. actives 54% (n = 2,400). AID 2176;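 active = inhibition above the primary screen's cutoff, its mean inhibition plus 3 SD, cut at about 35% in these data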;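 also: loss of polarization as inhibitors block binding of rhodamine sulfonate ester activity probe; 0% = GSTO1 with DMSO and 100% = wells lacking GSTO1 enzyme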
PAD4 FP conf – PAD4 (human) inhibition, confirmed. recombinant PAD4, RCA probe fluorescence polarization. shares compounds with PAD4 FP inh. actives 28% (n = 1,200). AID 488796. inhibition, % at 6.36 µM;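 active = mean inhibition across replicates above the hit cutoff set by the earlier primary screen, cut at about 15% in these data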;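 also: inhibitors block active-site labeling by the probe so polarization falls; 0% = PAD4 with probe and DMSO and 100% = probe without PAD4 enzyme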
PRMT1 inh conf – confirmation of human PRMT1 inhibitors. shares compounds with PRMT1 inh. recombinant His-PRMT1, activity-based probe fluorescence polarization. inhibition, % at 2.79 µM. actives 42% (n = 3,300);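 active = mean inhibition across replicates above the hit cutoff derived for the earlier primary screen, cut at about 22% in these data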
TDP2 confirm – human TDP2 inhibition, confirmation | actives 22% (n = 1,100) | AID 743263 | shares compounds with TDP2 absorb | inhibition, % at 12.8 µM | recombinant human TDP2, absorbance read-out; in the data active = inhibition above about 25%;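 also: 0% = vehicle with enzyme and 100% = no enzyme buffer only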
Starred values were filed as active, the others as inactive.

How did C/C(=C\C(=O)c1ccc(Cl)cc1)Nc1ccc(N2CCOCC2)cc1 do in these assays?
TDP2 absorb: 19.7; PAD4 FP inh: -8.8; CTSL1 counter: 0.6; PRMT1 inh: -0.6; GSTO1 counter: 4.0

What do the screens show for `CCOC(=O)C1CCCN(C2=C(NS(=O)(=O)c3ccc(Br)cc3)C(=O)c3ccccc3C2=O)C1` (stereo unspecified)?
TDP2 absorb: 43.2*; PAD4 FP inh: -9.8; CTSL1 counter: 7.1; PRMT1 inh: 13.7; GSTO1 counter: 42.8*; GSTO1 inh conf: 11.1; TDP2 confirm: 12.9

How did COc1ccc(Br)cc1C=NNC(=O)c1ccncc1 do in these assays?
TDP2 absorb: -4.1; PRMT1 inh: 6.6

How did CC(NC(=O)Nc1ccc(O)cc1)(C(F)(F)F)C(F)(F)F do in these assays?
TDP2 absorb: 27.8*; PAD4 FP inh: 64.3*; CTSL1 counter: -4.2; PRMT1 inh: 13.8; GSTO1 counter: 43.8*; GSTO1 inh conf: 1.9; PAD4 FP conf: -0.7; TDP2 confirm: 19.2

Results for N#CCC[C@@H]1CC[C@]2(CCCN(Cc3ccccc3)C2)O1 ?
TDP2 absorb: -1.5; PRMT1 inh: 2.2

Results for COc1ccc2nc3ccccc3nc2c1N ?
TDP2 absorb: 39.0*; PAD4 FP inh: 24.7*; CTSL1 counter: -7.2; PRMT1 inh: 13.0; GSTO1 counter: 59.8*; GSTO1 inh conf: 9.2; PAD4 FP conf: -3.0; TDP2 confirm: 7.8

What do the screens show for `C[C@H](CCC(=O)N(c1ccccc1)c1ccccc1)CC1CCCCC1`?
TDP2 absorb: -0.6; PRMT1 inh: -0.8

What do the screens show for `COc1cc(/C=C/c2[nH]c(=O)[nH]c(=O)c2[N+](=O)[O-])cc([N+](=O)[O-])c1O`?
TDP2 absorb: 31.1*; PAD4 FP inh: 0.4; CTSL1 counter: 3.6; PRMT1 inh: -0.5; GSTO1 counter: 52.7*; GSTO1 inh conf: 68.3*; TDP2 confirm: 10.7

How did COc1ccc(C2C(C#N)=C(N)Oc3c2c(-c2ccccc2)nn3-c2ccccc2)c(OC)c1OC (stereo unspecified) do in these assays?
TDP2 absorb: 68.4*; PAD4 FP inh: 25.1*; CTSL1 counter: 1.5; PRMT1 inh: 3.1; GSTO1 counter: 47.2*; GSTO1 inh conf: 15.8; PAD4 FP conf: 2.8; TDP2 confirm: 6.8

Results for c1coc(-c2nc(-c3ccco3)c(-c3ccco3)nc2-c2ccco2)c1 ?
TDP2 absorb: 50.0*; PAD4 FP inh: 44.6*; CTSL1 counter: 2.1; PRMT1 inh: 78.0*; GSTO1 counter: 79.9*; GSTO1 inh conf: 36.7*; PRMT1 inh conf: 15.0; TDP2 confirm: 2.6

What do the screens show for `Cc1ccc(C)c(S(=O)(=O)Nc2ccc(O)c3ccccc23)c1`?
TDP2 absorb: 42.2*; PAD4 FP inh: -4.7; CTSL1 counter: -1.3; PRMT1 inh: 5.8; GSTO1 counter: 52.7*; GSTO1 inh conf: 0.0; TDP2 confirm: 15.1

Results for O=C1OC(Nc2ncccn2)c2ccccc21 (stereo unspecified) ?
TDP2 absorb: 1.4; PAD4 FP inh: 6.8; CTSL1 counter: -3.1; PRMT1 inh: -2.6; GSTO1 counter: 1.3

What do the screens show for `CC1(C)C=C2C(=NN(c3ccccc3)C(N)=C2C#N)CO1`?
TDP2 absorb: 47.4*; PAD4 FP inh: 22.0*; CTSL1 counter: 109.0*; PRMT1 inh: 2.8; GSTO1 counter: 74.1*; GSTO1 inh conf: 87.5*; PAD4 FP conf: 55.5*; TDP2 confirm: 52.6*

Results for O=C(/C=C/c1ccc(O)cc1)c1ccc(NC2=C(N3CCCCC3)C(=O)c3ccccc3C2=O)cc1 ?
TDP2 absorb: 48.6*; PAD4 FP inh: 9.5; CTSL1 counter: 32.8*; PRMT1 inh: 8.4; GSTO1 counter: 65.1*; GSTO1 inh conf: 51.3*; TDP2 confirm: 45.0*

How did Cc1ccc(C(C[N+](=O)[O-])c2c(C)[nH]n(-c3ccccc3)c2=O)cc1 (stereo unspecified) do in these assays?
TDP2 absorb: 33.8*; PAD4 FP inh: 16.7*; CTSL1 counter: 30.9*; PRMT1 inh: 0.7; GSTO1 counter: 75.6*; PAD4 FP conf: -4.2; TDP2 confirm: 32.0*

What do the screens show for `Cc1ccccc1NC1=C/C(=N\S(=O)(=O)c2cccs2)c2ccccc2C1=O`?
TDP2 absorb: 62.4*; PAD4 FP inh: 70.0*; CTSL1 counter: 93.8*; PRMT1 inh: 5.8; GSTO1 counter: 92.4*; GSTO1 inh conf: 88.1*; PAD4 FP conf: 53.4*; TDP2 confirm: 75.0*

What do the screens show for `O=C1CC(N2CCOCC2)C(=O)N1Cc1ccc(N2CCCC2=O)cc1` (stereo unspecified)?
TDP2 absorb: -9.6; PAD4 FP inh: -4.1; CTSL1 counter: -4.8; PRMT1 inh: 14.5; GSTO1 counter: -5.0

Results for CCCOc1ccc(N)cc1N ?
TDP2 absorb: 29.5*; PAD4 FP inh: 49.3*; CTSL1 counter: 3.3; PRMT1 inh: 15.9; GSTO1 counter: 78.0*; GSTO1 inh conf: -14.2; TDP2 confirm: 21.8

Results for COCCn1c(N)c(S(=O)(=O)c2cccs2)c2nc3ccccc3nc21 ?
TDP2 absorb: 57.5*; PAD4 FP inh: 21.9*; CTSL1 counter: 3.2; PRMT1 inh: 2.8; GSTO1 counter: 81.0*; GSTO1 inh conf: 2.2; PAD4 FP conf: -5.0; TDP2 confirm: -6.5

Results for CC(C)(C)c1ccc(-c2nnc(SCC(=O)Nc3ccc(S(=O)(=O)Nc4nccs4)cc3)n2-c2ccc(Cl)cc2)cc1 ?
TDP2 absorb: 5.5; PRMT1 inh: 2.7

What do the screens show for `COc1cccc(CO[C@H]2C=C[C@@H](c3ccccc3)O[C@@H]2CO)c1`?
TDP2 absorb: 3.9; PRMT1 inh: -0.4

What do the screens show for `CNC(=O)COC(=O)c1ccc(-c2nc3ccccc3s2)s1`?
TDP2 absorb: 2.9; PAD4 FP inh: -1.3; CTSL1 counter: -1.6; PRMT1 inh: -3.5; GSTO1 counter: 0.5

Results for CC1=NN(c2ccc(N)cc2)C(=O)C1 ?
TDP2 absorb: 37.8*; PAD4 FP inh: -4.9; CTSL1 counter: -1.1; PRMT1 inh: 7.1; GSTO1 counter: 50.4*; GSTO1 inh conf: 13.9; TDP2 confirm: 18.6

How did CC1(C)CC2CN(Cc3ccccc3)S(=O)(=O)N2C1 (stereo unspecified) do in these assays?
TDP2 absorb: -6.4; PRMT1 inh: 1.8

What do the screens show for `Cc1ccc(OCc2nnc(SCC(=O)c3ccc4ccccc4c3)n2-c2ccc(Cl)cc2)cc1`?
TDP2 absorb: 7.9; PRMT1 inh: 4.4
